Values after ≈ are worked out from the molar mass of the structure shown.
Assays:
[1] = Lipophilicity, log P of the compound by UV-Vis spectrophotometric method based saturation shake flask assay; type: physicochemical; details: octanol/water
Outline: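 Log P measured by the traditional saturation shake-flask partition, with compound quantified by UV-vis spectrophotometry.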

Candida = test: Antimicrobial activity against Candida mycoderma by microbroth dilution method; type: functional
Outline: (§1)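 Two-fold serial broth microdilution in 96-well microtest plates, run against four Gram-positive strains, five Gram-negative strains and two fungi.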

[2] = Antimicrobial activity against Eberthella typhosa by microbroth dilution method; type: functional; outline: as §1
Candida albicans = test: Antimicrobial activity against Candida albicans by microbroth dilution method; type: functional; outline: as §1
Bacillus = test: Antimicrobial activity against Bacillus proteus by microbroth dilution method; type: functional; outline: as §1
Pseudomonas aeruginosa = test: Antimicrobial activity against Pseudomonas aeruginosa by microbroth dilution method; type: functional; outline: as §1
Shigella dysenteriae = test: Antimicrobial activity against Shigella dysenteriae by microbroth dilution method; type: functional
Escherichia coli = test: Antimicrobial activity against Escherichia coli DH52 by microbroth dilution method; type: functional; outline: as §1
Micrococcus luteus = test: Antimicrobial activity against Micrococcus luteus ATCC 4698 by microbroth dilution method; type: functional; outline: as §1
Bacillus subtilis = test: Antimicrobial activity against Bacillus subtilis by microbroth dilution method; type: functional; outline: as §1
Staphylococcus aureus [3] = test: Antimicrobial activity against Staphylococcus aureus ATCC 25923 by microbroth dilution method; type: functional; outline: as §1
Staphylococcus aureus [4] = test: Antimicrobial activity against methicillin-resistant Staphylococcus aureus N315 by microbroth dilution method; type: functional

| SMILES | logP ([1]; read-out: logP) | MIC (Candida) [µg/mL] | MIC [2] [µg/mL] | MIC (Candida albicans) [µg/mL] | MIC (Bacillus) [µg/mL] | MIC (Pseudomonas aeruginosa) [µg/mL] | MIC (Shigella dysenteriae) [µg/mL] | MIC (Escherichia coli) [µg/mL] | MIC (Micrococcus luteus) [µg/mL] | MIC (Bacillus subtilis) [µg/mL] | MIC (Staphylococcus aureus [3]) [µg/mL] | MIC (Staphylococcus aureus [4]) [µg/mL] | logP [1] |
| --- | --- | --- | --- | --- | --- | --- | --- | --- | --- | --- | --- | --- | --- |
| ClCc1nc2ccccc2[nH]1 | 1.44 | > 512 | 512 (≈ 3070 µM) | 512 (≈ 3070 µM) | > 512 | > 512 | 512 (≈ 3070 µM) | 256 (≈ 1540 µM) | 512 (≈ 3070 µM) | > 512 | > 512 | > 512 | – |
| CCCCCCCCCCCCn1c(CNNC(=O)c2sc(C(=O)NNCc3nc4ccccc4n3CCCCCCCCCCCC)c(C)c2C)nc2ccccc21 | – | 64 (≈ 77.6 µM) | 256 (≈ 310 µM) | 256 (≈ 310 µM) | > 512 | 128 (≈ 155 µM) | 16 (≈ 19.4 µM) | 128 (≈ 155 µM) | > 512 | 512 (≈ 620 µM) | 128 (≈ 155 µM) | 8 (≈ 9.69 µM) | ND(Insoluble) |
| CCCCCCCCCCCCCCCCCCn1c(CNNC(=O)c2sc(C(=O)NNCc3nc4ccccc4n3CCCCCCCCCCCCCCCCCC)c(C)c2C)nc2ccccc21 | – | 256 (≈ 258 µM) | 64 (≈ 64.4 µM) | > 512 | > 512 | 512 (≈ 515 µM) | 512 (≈ 515 µM) | 512 (≈ 515 µM) | > 512 | > 512 | 256 (≈ 258 µM) | 512 (≈ 515 µM) | ND(Insoluble) |
| Cc1c(C(=O)NNCc2nc3ccccc3n2Cc2ccc(Cl)c(Cl)c2)sc(C(=O)NNCc2nc3ccccc3n2Cc2ccc(Cl)c(Cl)c2)c1C | 7.16 | > 512 | > 512 | > 512 | > 512 | > 512 | > 512 | 512 (≈ 635 µM) | > 512 | 512 (≈ 635 µM) | 32 (≈ 39.7 µM) | > 512 | – |
| Cc1c(C(=O)NNCc2nc3ccccc3n2Cc2ccc(F)cc2F)sc(C(=O)NNCc2nc3ccccc3n2Cc2ccc(F)cc2F)c1C | 4.96 | 256 (≈ 346 µM) | 128 (≈ 173 µM) | 64 (≈ 86.4 µM) | 128 (≈ 173 µM) | 128 (≈ 173 µM) | 256 (≈ 346 µM) | 128 (≈ 173 µM) | 256 (≈ 346 µM) | 256 (≈ 346 µM) | 64 (≈ 86.4 µM) | 128 (≈ 173 µM) | – |
| Cc1c(C(=O)NNCc2nc3ccccc3n2Cc2ccc(F)cc2)sc(C(=O)NNCc2nc3ccccc3n2Cc2ccc(F)cc2)c1C | 5.25 | 32 (≈ 45.4 µM) | 128 (≈ 182 µM) | 64 (≈ 90.8 µM) | 128 (≈ 182 µM) | 128 (≈ 182 µM) | 128 (≈ 182 µM) | 32 (≈ 45.4 µM) | 128 (≈ 182 µM) | 32 (≈ 45.4 µM) | 128 (≈ 182 µM) | 128 (≈ 182 µM) | – |
| Cc1c(C(=O)NNCc2nc3ccccc3n2Cc2ccc(Cl)cc2)sc(C(=O)NNCc2nc3ccccc3n2Cc2ccc(Cl)cc2)c1C | 6.19 | 32 (≈ 43.4 µM) | 16 (≈ 21.7 µM) | 16 (≈ 21.7 µM) | 32 (≈ 43.4 µM) | 32 (≈ 43.4 µM) | 32 (≈ 43.4 µM) | 8 (≈ 10.8 µM) | 16 (≈ 21.7 µM) | 32 (≈ 43.4 µM) | 32 (≈ 43.4 µM) | 32 (≈ 43.4 µM) | – |
| Cc1c(C(=O)NNCc2nc3ccccc3n2Cc2cccc(Cl)c2)sc(C(=O)NNCc2nc3ccccc3n2Cc2cccc(Cl)c2)c1C | 6.34 | 64 (≈ 86.8 µM) | 256 (≈ 347 µM) | 128 (≈ 174 µM) | 128 (≈ 174 µM) | 128 (≈ 174 µM) | 128 (≈ 174 µM) | 32 (≈ 43.4 µM) | 32 (≈ 43.4 µM) | 128 (≈ 174 µM) | 128 (≈ 174 µM) | 16 (≈ 21.7 µM) | – |
| Cc1c(C(=O)NNCc2nc3ccccc3n2Cc2ccccc2Cl)sc(C(=O)NNCc2nc3ccccc3n2Cc2ccccc2Cl)c1C | 6.25 | 128 (≈ 174 µM) | 128 (≈ 174 µM) | 32 (≈ 43.4 µM) | 16 (≈ 21.7 µM) | 64 (≈ 86.8 µM) | 32 (≈ 43.4 µM) | 32 (≈ 43.4 µM) | 16 (≈ 21.7 µM) | 32 (≈ 43.4 µM) | 32 (≈ 43.4 µM) | 16 (≈ 21.7 µM) | – |
| CCCn1c(CNNC(=O)c2sc(C(=O)NNCc3nc4ccccc4n3CCC)c(C)c2C)nc2ccccc21.Cl | – | 128 | 4 | 32 | 16 | 32 | 128 | 256 | 256 | 256 | 256 | 32 | – |
| CCCCCCCCCCn1c(CNNC(=O)c2sc(C(=O)NNCc3nc4ccccc4n3CCCCCCCCCC)c(C)c2C)nc2ccccc21.Cl | – | 4 | 4 | 8 | 2 | 16 | 8 | 4 | 8 | 2 | 2 | 2 | – |

Source: ChEMBL document CHEMBL2203243, “Synthesis and biological evaluation of novel benzimidazole derivatives and their binding behavior with bovine serum albumin” (Eur J Med Chem, 2012)
